Shown are actives, neighbours in structure and some others; about 1.9% of the full set was active somewhere.
EBNA-1 inh – blocks EBNA-1 binding to DNA | EBNA-1 DNA binding, fluorescence polarization | AID 1950 | hit rate 0.34% among 300,000 | inhibition, % at 14.8 µM; in the data active = inhibition above about 28%
ZTA counter – blocks Epstein-Barr virus ZTA, an EBNA-1 counter-screen. P03206. ZTA-DNA binding, fluorescence polarization. inhibition, % at 11 µM. hit rate 0.15% among 320,000. AID 2234; in the data active = inhibition above about 33%
Target sequence (P03206 whole entry, looked up): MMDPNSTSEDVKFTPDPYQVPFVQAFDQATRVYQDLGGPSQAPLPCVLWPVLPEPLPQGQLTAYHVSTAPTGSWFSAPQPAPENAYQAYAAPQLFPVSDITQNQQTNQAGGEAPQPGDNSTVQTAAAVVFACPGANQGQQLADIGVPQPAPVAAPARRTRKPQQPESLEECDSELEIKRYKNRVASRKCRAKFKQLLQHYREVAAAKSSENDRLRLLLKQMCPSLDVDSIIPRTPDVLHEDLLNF
PP1 counter – PP1-alpha (human) inhibition in PP5 counter-screen; P62136; purified PP1alpha, OMFP fluorescence; inhibition, % at 6.7 µM; hit rate 0.9% among 320,000;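 active = inhibition above the mean inhibition of all tested compounds plus 3 SD, computed separately for each screening campaign, cut at about 15% in these data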
Target sequence (P62136 whole entry, looked up): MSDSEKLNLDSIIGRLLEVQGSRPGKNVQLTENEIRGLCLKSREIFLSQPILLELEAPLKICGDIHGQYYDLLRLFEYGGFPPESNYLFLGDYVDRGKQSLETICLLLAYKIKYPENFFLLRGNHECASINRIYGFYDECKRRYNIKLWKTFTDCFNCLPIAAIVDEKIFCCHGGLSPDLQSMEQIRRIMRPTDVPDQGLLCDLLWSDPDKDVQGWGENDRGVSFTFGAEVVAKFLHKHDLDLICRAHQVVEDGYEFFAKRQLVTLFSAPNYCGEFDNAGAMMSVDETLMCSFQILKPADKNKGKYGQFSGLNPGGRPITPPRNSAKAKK
HCV NS3 hel inh – inhibitors of Hepatitis C virus NS3 helicase; NS3 helicase DNA unwinding, Cy5 molecular beacon fluorescence; inhibition, % at 10.9 µM; hit rate 0.56% among 290,000; AID 1800;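 active = inhibition above the mean of all tested compounds plus 3 SD, set per campaign, cut at about 35% in these data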
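System: NS3 helicase fragment of HCV / Schedule: 1 h at 25 °C / Control set: DMSO alone as 0% and 110 µM thioflavine S as 100% / Reagent: Cy5/quencher beacon DNA duplex and ATP to start / Technique: Cy5 fluorescence / Replication: singlicate / Evaluation: % inhibition of end-to-start signal ratio versus controls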
HCV core dimer – HCV core protein dimerization inhibition; TR-FRET GST/Flag-core106 dimerization, 1536-well; inhibition, % at 5 µM; hit rate 0.33% among 300,000; AID 1899;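 active = inhibition above the mean of all tested compounds plus 3 SD, set per screening campaign, cut at about 45% in these data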
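Assay system: Tagged HCV core106 pair (GST and Flag) | Buffer or medium: KF-containing HEPES buffer, pH 7.45, DTT, CHAPS, BSA | Also added: Eu donor and XL665 acceptor anti-tag antibodies | Dosing: One concentration, 5 µM, in 0.5% DMSO | Timing: 4 h at 22.5 °C | Technique: TR-FRET 671 and 617 nm emission | Repeats: Singlicate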
A number is an active result; 0 = inactive; - = no result shown; + = active, no number.

SMILES	EBNA-1 inh	ZTA counter	PP1 counter	HCV NS3 hel inh	HCV core dimer
N#Cc1c(NC(=O)CN2CCN(S(=O)(=O)c3ccc4c(c3)OCCO4)CC2)sc2c1CCC2	0	0	0	0	71
O=C(Nc1ccc(Cl)c(Cl)c1)Nc1nnc(-c2ccncc2)s1	0	0	0	0	87
CCCCNc1c(-c2ccc(OC)c(SC3CCCCC3)c2)nc2cc(C)ccn12	0	0	0	-	0
O=C(CSc1ccccc1)Nc1nccs1	0	0	0	0	0
CC(C)(C)Cc1nnc(NC(=O)Cc2cccs2)s1	0	0	0	0	51
CS(=O)(=O)N1CCC(C(=O)NCc2ccc3c(c2)OCO3)CC1	0	0	0	0	0
CC(C)CNS(=O)(=O)c1ccc(S(=O)(=O)N2CCC3(CC2)OCCO3)cc1	0	0	0	0	0
O=C1NC(=S)S/C1=C\c1coc2ccc(O)cc2c1=O	0	45	0	0	0
Cc1ccccc1NC(=O)Nc1nc2ccc(S(C)(=O)=O)cc2s1	155	38	0	0	0
CC(Sc1nnnn1C)C(=O)Nc1ncc(Cl)cc1Cl (stereo not given)	-	0	0	-	-
Cc1cccc(CSc2[nH]c(=O)ncc2C)c1	0	0	0	0	0
Cn1cc(C(=O)CCl)c2ccccc21	-	-	-	0	-
COc1cccc(C(=O)NNC(=O)C(=O)Nc2ccc(C)c(Cl)c2)c1	0	0	16	0	0
O=C(N/N=C/c1ccco1)c1ccc(OCc2ccccc2)cc1	0	0	0	0	0
Cc1ccc(C2(C)NC(=O)N(CC(=O)NCc3ccccc3Cl)C2=O)cc1 (stereo not given)	0	0	0	0	0
COc1ccc2cc3c(N)nn(C(=O)c4cccc([N+](=O)[O-])c4)c3nc2c1	0	0	0	0	58
O=C(NCCc1ccccc1)c1ccc2nc(-c3ccco3)c(-c3ccco3)nc2c1	0	0	0	0	65.2
Cc1cc(C)n2c(Nc3ccc4c(c3)OCCO4)c(-c3ccc(C)o3)nc2n1	0	0	0	0	0
Cc1cccc(C)c1NC(=O)CSc1nc(C)c(CC(=O)c2ccc(Br)cc2)c(C)c1C#N	0	0	0	0	69.9
COc1ccccc1/C=C(/CC(=O)NCc1ccccc1)c1nc2ccccc2s1	0	0	0	0	48.6
Cc1ccc(-n2c(-c3ccc(Br)cc3)c[n+]3c2CCc2ccc4cccnc4c2-3)cc1	0	0	25	0	0
N#Cc1cccc(NC(=O)CSc2ccc3c4c(cccc24)C(=O)c2ccccc2-3)c1	0	0	0	0	67
O=C(O)c1ccc2noc(-c3ccccc3)c2c1	0	0	0	0	0
Cc1cc(C(=O)NNC(=O)Cc2ccc(Cl)cc2)c(C)o1	0	0	0	-	0
Nc1ccc(N(CCO)CCO)cc1	193	+	0	0	0
SMILES	EBNA-1 inh	ZTA counter	PP1 counter	HCV NS3 hel inh	HCV core dimer
Cc1ccc(-c2nnc(NCc3nc4ccccc4[nH]3)c3ccccc23)cc1S(=O)(=O)N1CCOCC1	0	0	0	0	0
COC1c2ccccc2C(=O)N1CCc1ccc(Cl)cc1 (stereo not given)	0	0	0	0	0
COc1cc2ccccc2cc1C(=O)Nc1ccc(Cc2ccncc2)cc1	0	0	16	0	0
Cc1csc2nc(O)c(C(=O)NC3CCCCC3C)c(=O)n12 (stereo not given)	0	0	0	-	0
O=C(Nc1ccccc1)Nc1cccc(NC(=O)Nc2ccccc2)c1F	0	0	16	0	0
CC(C)Cc1nnc(NC(=O)Cc2cccs2)s1	0	0	0	0	67
COc1ccc(-c2nnc(SCC(=O)NC3CC3)o2)cc1	-	0	0	-	-
O=C1CC(c2ccco2)Cc2nc(N3CCc4ccccc4C3)ncc21 (stereo not given)	0	0	17.1	0	0
O=c1c2c3c(sc2nc(N2CCNCC2)n1-c1cccc(Cl)c1)CCCCC3	0	0	15.2	0	0
O=C1c2ccccc2C(O)(c2ccccc2)N1c1ccncc1 (stereo not given)	0	0	16	0	0
CCn1c(SCC(=O)Nc2cccc(NC(C)=O)c2)nnc1-c1ccco1	0	0	0	0	0
N#C/C(=C/c1cn(-c2ccccc2)nc1-c1cccc(S(=O)(=O)N2CCCC2)c1)C(=O)NCc1ccco1	0	0	15.8	0	71.0
COc1ccc(NC(=O)CSc2nc3ccsc3c(=O)n2CCC(=O)O)c(OC)c1	0	0	0	0	0
O=C(O)c1cc(-c2ccccc2Cl)n(-c2ccccc2)n1	0	0	0	0	0
CC(C)n1c(-c2ccccc2)nc(=S)c2c1CCCC2	0	0	0	0	0
N#C/C(=C\c1ccco1)C(=O)Nc1cccc2ncccc12	0	0	0	0	0
Nc1nonc1-n1nnc(C(=O)N/N=C/c2cc(Cl)ccc2O)c1CN1CCCCCC1	0	0	16	-	0
CC1(C)C(=O)Nc2ccccc2N1C(=O)COC(=O)C12CC3CC(CC(O)(C3)C1)C2	0	0	0	0	57
O=C(NCCO)c1ccc2nc(-c3ccco3)c(-c3ccco3)nc2c1	0	0	0	0	0
COc1ccc(NS(=O)(=O)c2cccc(C(=O)NNC(=O)c3cccn3C)c2)cc1	0	0	0	0	71
CCc1ccc(OC)c(S(=O)(=O)NCc2cccs2)c1	-	0	0	-	-
C/C(=N\Nc1nc(-c2ccc(C)cc2C)cs1)c1cc2ccccc2oc1=O	0	0	0	0	51.1
Cc1cc([N+](=O)[O-])cc(C)c1OCC(=O)N/N=C/c1ccc(OC(=O)c2ccccc2)cc1	0	0	0	0	0
CC(C)(C)C1CCc2sc(C(=O)NNC(=O)CCl)cc2C1 (stereo not given)	-	-	-	0	-
CCc1nc(N[C@@H](Cc2c[nH]c3ccccc23)C(=O)O)c2oc3ccccc3c2n1	0	0	0	0	0
SMILES	EBNA-1 inh	ZTA counter	PP1 counter	HCV NS3 hel inh	HCV core dimer
Cc1ccc(CSC2=Nc3ccccc3C3=NC(CC(=O)NCc4ccco4)C(=O)N23)cc1 (stereo not given)	0	0	0	0	64.2
CC(C)CC(=O)Nc1nc(-c2ccc(S(=O)(=O)N3CCOCC3)cc2)cs1	-	-	-	0	-
Cc1cc(C)c2c(N)c(C(=O)Nc3ccccc3Cl)sc2n1	0	0	17	-	0
CC(=O)N1CCN(S(=O)(=O)c2ccc(S(=O)(=O)NCC(C)C)cc2)CC1	0	0	16	0	0
CC(C)Oc1ccc(C(=O)Nc2ccc(N3CCCC3)cc2)cc1	0	0	0	0	0
Cc1ccc(O)c(C(=O)c2cc(C(=O)NCCc3ccccc3)c(=O)n(CCc3ccccc3)c2)c1	0	0	17.3	0	0

Compound activity (PubChem)
